According to ChEMBL document CHEMBL1154414, “In vitro and in vivo activities of T-705 against arenavirus and bunyavirus infections” (Antimicrob Agents Chemother, 2007):
pEC50: −log10 of the molar value. Calls of active or inactive are those of the source. No cut-off for these calls is given here.

Assays:
[1] = test system: Punta Toro virus; assay: Antiviral activity against 50 PFU Punta Toro virus Adames infected C57BL/6 mouse assessed as mean day of death at 10 mg/kg, po twice daily for 5 days administered 24 hrs post viral challenge; format: functional
Summary of the method: (§1)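 Groups of 15 mice (25–30 placebo) were inoculated subcutaneously with PTV. Drug in 0.4% carboxymethylcellulose was given by oral gavage twice daily.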

[2] = test system: Punta Toro virus; assay: Antiviral activity against 50 PFU Punta Toro virus Adames infected C57BL/6 mouse assessed as mean serum ALT levels at 10 mg/kg, po twice daily administered 24 hrs post viral challenge measured on day 3 of viral infection; format: functional
Summary of the method: (§2)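 Subcutaneous PTV infection was followed by oral gavage twice daily with drug suspended in 0.4% CMC. Serum was collected from 5 sacrificed mice per group (10 placebo) on day 3 or 4. ALT activity was measured by kinetic assay, and sham-infected mice set the baselines.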

[3] = test system: Pichinde virus; assay: Antiviral activity against Pichinde virus An 4763 infected Syrian golden hamster assessed as mean viral titer per 0.1 g of liver at 50 mg/kg, po twice daily for 7 days administered 72 hrs post viral-challenge measured on day 7 of viral infection; format: functional
Summary of the method: (§3)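 Hamsters (groups of 15, placebo 25-30) were dosed orally by gavage twice daily (drug suspended in 0.4% CMC) after bilateral intraperitoneal challenge with 65 PFU. Five per group were killed on day 7. Liver homogenate or serum was serially diluted onto triplicate B-SC-1 wells, CPE was read at 6-8 days, and the 50% endpoint was taken. Range was 2.8-9.5 log10 CCID50/0.1 g or 0.1 ml, with undetectable assigned <2.8.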

[4] = test system: Sandfly fever Naples virus; assay: Antiviral activity against Sandfly fever Naples virus assessed as inhibition of virus-induced visual cytopathic effect after 3 to 5 days; format: functional, organism-based
Summary of the method: (§4)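 Virus in medium with 2% FBS was used at the CCID50 that gave maximal CPE. Half-log drug dilutions (DMSO stock, ≤1% DMSO at the top concentration) were added at infection. EC50 was derived by regression analysis.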

[5] = test system: Punta Toro virus; assay: Antiviral activity against 500 PFU Punta Toro virus Adames infected C57BL/6 mouse assessed as mean viral titer per 0.1 g of liver at 10 mg/kg, po twice daily administered 24 hrs post viral challenge measured on day 3 of viral infection; format: functional
Summary of the method: (§5)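 Mice were infected subcutaneously with PTV and dosed by oral gavage twice daily; 5 per group (10 placebo) were killed on day 3 or 4. Liver homogenate or serum was serially diluted onto triplicate LLC-MK2 monolayers, and CPE was read 6–8 days later. 50% endpoints gave log10 CCID50 per 0.1 g liver or 0.1 ml serum. Detection range was 2.8–9.5; undetectable samples were assigned <2.8.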

[6] = test system: Punta Toro virus; assay: Antiviral activity against Punta Toro virus Adames infected Syrian golden hamster assessed as animals with detectable virus level in serum at 30 mg/kg, […] measured on day 4 of viral infection; format: functional; details: route oral
[7] = test system: Pichinde virus; assay: Antiviral activity against Pichinde virus An 4763 infected Syrian golden hamster assessed as inhibition of liver damage at 40 mg/kg, po twice daily for 7 days administered 4 hrs before viral-challenge measured on day 7 of viral infection; format: functional, organism-based; design: dose 40 mg/kg
Summary of the method: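 Hamsters were challenged intraperitoneally (bilateral, 65 PFU) and dosed twice daily by oral gavage in 0.4% CMC. On day 7, five animals per group were sacrificed. Livers were scored 0-4 for hepatic icterus (0 normal, 4 maximal yellow coloration), and serum ALT was measured by kinetic assay.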

[8] = test system: Pichinde virus; assay: Antiviral activity against Pichinde virus An 4763 infected Syrian golden hamster assessed as mean serum ALT levels at 20 mg/kg, po twice daily for 7 days administered 72 hrs post viral-challenge measured on day 7 of viral infection; format: functional
Summary of the method: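 Hamsters were challenged intraperitoneally (bilateral, 65 PFU) and given twice-daily oral gavage doses (0.4% CMC vehicle). Five per group were sacrificed on day 7 and serum was collected. Serum ALT activity was measured by kinetic assay. Three sham-infected animals set the baselines.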

[9] = test system: Pichinde virus; assay: Antiviral activity against Pichinde virus An 4763 infected Syrian golden hamster assessed as mean viral titer per 0.1 g of liver at 50 mg/kg, po twice daily for 7 days administered 24 hrs post viral-challenge measured on day 7 of viral infection; format: functional; summary of the method: as §3
[10] = test system: Pichinde virus; assay: Antiviral activity against Pichinde virus An 4763 infected Syrian golden hamster assessed as survival at 50 mg/kg, po twice daily for 7 days administered 72 hrs post viral-challenge; format: functional
Summary of the method: (§6)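 Groups of 15 hamsters (placebo 25-30) were challenged intraperitoneally (bilateral, 65 PFU) and dosed twice daily by oral gavage in 0.4% CMC for 5 to 7 days.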

[11] = test system: Punta Toro virus; assay: Antiviral activity against 500 PFU Punta Toro virus Adames infected C57BL/6 mouse assessed as mean day of death at 30 mg/kg, po twice daily for 5 days administered 24 hrs post viral challenge; format: functional; summary of the method: as §1
[12] = test system: Pichinde virus; assay: Antiviral activity against Pichinde virus An 4763 infected Syrian golden hamster assessed as mean viral titer per 0.1 mL of serum at 20 mg/kg, po twice daily for 7 days administered 72 hrs post viral-challenge measured on day 7 of viral infection; format: functional; summary of the method: as §3
[13] = test system: Pichinde virus; assay: Antiviral activity against Pichinde virus An 4763 in Vero cells assessed as inhibition of virus-induced visual cytopathic effect after 7 to 8 days; format: functional, organism-based
Summary of the method: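 Subconfluent (50-70%) Vero cells were infected with virus in 2% FBS medium at the CCID50 giving maximal CPE. Half-log drug dilutions were added at infection. EC50 was obtained by regression analysis.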

[14] = test system: Punta Toro virus; assay: Antiviral activity against 50 PFU Punta Toro virus Adames infected C57BL/6 mouse assessed as survival at 30 mg/kg, po twice daily for 5 days administered 24 hrs post viral challenge; format: functional, organism-based; design: dose 30 mg/kg; summary of the method: as §1
[15] = test system: Pichinde virus; assay: Antiviral activity against Pichinde virus An 4763 infected Syrian golden hamster assessed as mean day of death at 50 mg/kg, po twice daily for 7 days administered 72 hrs post viral-challenge measured on day 7 of viral infection; format: functional; summary of the method: as §6
[16] = test system: Punta Toro virus; assay: Antiviral activity against 50 PFU Punta Toro virus Adames infected C57BL/6 mouse assessed as mean viral titer per 0.1 mL of serum at 30 mg/kg, po twice daily administered 24 hrs post viral challenge measured on day 3 of viral infection; format: functional
Summary of the method: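 Mice were infected subcutaneously with PTV and dosed by oral gavage twice daily with drug in 0.4% CMC. Five per group (10 placebo) were sacrificed on day 3 or 4. Serially diluted liver homogenate or serum went into triplicate LLC-MK2 wells, and CPE 50% endpoints were read at 6–8 days. The range was 2.8–9.5 log10 CCID50/0.1 g or 0.1 ml, with undetectable samples set to 2.8 and saturated samples to 9.5.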

[17] = test system: Punta Toro virus; assay: Antiviral activity against 5000 PFU Punta Toro virus Adames infected C57BL/6 mouse assessed as mean viral titer per 0.1 g of liver at 30 mg/kg, po twice daily administered 24 hrs post viral challenge measured on day 3 of viral infection; format: functional; summary of the method: as §5
[18] = test system: Punta Toro virus; assay: Antiviral activity against 5000 PFU Punta Toro virus Adames infected C57BL/6 mouse assessed as mean serum ALT levels at 30 mg/kg, po twice daily administered 24 hrs post viral challenge measured on day 3 of viral infection; format: functional
Summary of the method: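 C57BL/6 mice received subcutaneous PTV, then oral gavage twice daily for 5–7 days. T-705 was given in 0.4% CMC and ribavirin in saline. Five mice per group (10 placebo) were killed on day 3 or 4, and serum was collected. ALT activity was measured by kinetic assay. Three sham-infected mice set baselines.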

[19] = test system: Punta Toro virus; assay: Antiviral activity against Punta Toro virus Adames assessed as inhibition of virus-induced visual cytopathic effect after 3 to 5 days; format: functional, organism-based; summary of the method: as §4
[20] = test system: Punta Toro virus; assay: Antiviral activity against 500 PFU Punta Toro virus Adames infected C57BL/6 mouse assessed as mean serum ALT levels at 10 mg/kg, po twice daily administered 24 hrs post viral challenge measured on day 3 of viral infection; format: functional; summary of the method: as §2

Structure (SMILES)	Activity [1] [days]	Activity [2] [IU/L]	log10CCID50 [3]	pEC50 [4]	log10CCID50 [5]	Activity [6] [%]	Activity [7]	Activity [8] [IU/L]	log10CCID50 [9]	Efficacy [10] [%]	Activity [11] [days]	log10CCID50 [12]	pEC50 [13]	Activity [14]	Activity [15] [days]	log10CCID50 [16]	log10CCID50 [17]	Activity [18] [IU/L]	pEC50 [19]	Activity [20] [IU/L]
NC(=O)c1ncn([C@@H]2O[C@H](CO)[C@@H](O)[C@H]2O)n1 [RIBAVIRIN]	5.3	846	6.5	4.05	<2.9	0	Active	67	4.2	60	5.3	6.8	4.89	Active	18.5	6.1	<2.9	1491	3.76	2150
NC(=O)c1nc(F)cnc1O [FAVIPIRAVIR]	5.8	3273	6.8	3.94	<2.8	40	Active	1890	5.7	60	5	>8.6	5.22	Active	14.8	<4.4	<2.9	521	3.72	3302
